This is an account of results in ChEMBL document CHEMBL1128308, “Synthesis and antiinflammatory activity of certain 5,6,7,8-tetrahydroquinolines and related compounds” (J Med Chem, 1995).

The target in experiment [1] is T1, Polyunsaturated fatty acid 5-lipoxygenase (Rattus norvegicus) (UniProt P12527).
T1 sequence (whole entry): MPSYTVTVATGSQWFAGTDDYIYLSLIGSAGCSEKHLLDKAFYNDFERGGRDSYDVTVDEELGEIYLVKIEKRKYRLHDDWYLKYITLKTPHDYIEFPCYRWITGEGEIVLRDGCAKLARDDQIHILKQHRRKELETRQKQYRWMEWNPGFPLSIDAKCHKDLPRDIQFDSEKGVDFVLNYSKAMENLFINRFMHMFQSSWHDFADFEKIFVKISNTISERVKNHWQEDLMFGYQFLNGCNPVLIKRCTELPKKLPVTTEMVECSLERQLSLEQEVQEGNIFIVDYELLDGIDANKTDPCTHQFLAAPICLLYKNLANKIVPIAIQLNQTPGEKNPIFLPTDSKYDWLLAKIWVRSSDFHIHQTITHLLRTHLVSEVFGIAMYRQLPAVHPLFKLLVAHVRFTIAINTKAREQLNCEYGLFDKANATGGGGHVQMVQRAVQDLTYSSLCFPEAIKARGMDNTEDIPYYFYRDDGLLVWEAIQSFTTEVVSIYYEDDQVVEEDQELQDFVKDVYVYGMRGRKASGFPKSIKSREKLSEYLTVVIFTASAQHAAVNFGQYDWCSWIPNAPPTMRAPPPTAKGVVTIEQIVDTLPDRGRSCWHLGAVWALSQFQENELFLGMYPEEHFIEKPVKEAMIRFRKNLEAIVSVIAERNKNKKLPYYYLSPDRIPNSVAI

In experiment [2] the target is Cyclooxygenase (Rattus norvegicus) (UniProt P35355+Q63921).
In experiment [3] the target is T1, Polyunsaturated fatty acid 5-lipoxygenase (Rattus norvegicus). The source holds these as a separate data set.
Experiment [4] has as its system Rattus norvegicus. Kind of experiment: Antiinflammatory activity by rat adjuvant arthritis assay at 30 mg/kg peroral administration (uninjected paw at day 16). To be noted: route oral.
Experiment [5] relates to Rattus norvegicus. Briefly: Antiinflammatory activity by rat Carrageenan edema assay at 50 mg/kg peroral administration (3h edema). It counts as functional. To be noted: route oral. An outline of the steps: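 Groups of six male Sprague-Dawley rats (150-165 g) were dosed po in 0.5% methyl cellulose. One hour later, 0.1 mL of 1% carrageenan was injected subplantar into the right hind paw. Edema was taken as the 3 h paw volume minus the zero-time volume and expressed as percent change versus vehicle; screening dose was 50 mg/kg po.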
In general terms: In the carrageenan paw model, swelling and tenderness develop within hours.

Experiment [6] has as its target T1, Polyunsaturated fatty acid 5-lipoxygenase (Rattus norvegicus). Kind of experiment: Inhibition of 5-lipoxygenase pathway in rat polymorphonuclear assay, by ability to inhibit formation of LTB4 AT 10 uM.
The target is the same in experiment [7]. Kind of experiment: 5-lipoxygenase Inhibitory activity against rat polymorphonuclear leucocytes using 5-HETE. The procedure, abridged:
(§1)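 Rat polymorphonuclear leucocytes at 10^7 cells/mL in HBSS (Mg2+, Ca2+, 10 mM cysteine) were preincubated with compound, added in DMSO, for 10 min at 37 °C with shaking. Radiolabeled eicosanoids (5-HETE for the 5-LO pathway, TXB2 for the CO pathway) were separated by HPLC and detected with an in-line radioactivity detector. Results are given as percent change at 10 µM or 50 µM.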

The target is the same in experiment [8]. Briefly: Inhibition of 5-lipoxygenase pathway in rat polymorphonuclear assay (inhibition of 5-HETE formation). The procedure, abridged:
as §1

For experiment [9] the target is unchanged. Briefly: Inhibition of 5-lipoxygenase pathway was evaluated in rat polymorphonuclear assay by compound (50 uM) ability to inhibit formation of 5-HETE. An outline of the steps:
as §1

For orientation: IC50 means the point on the concentration scale where inhibition reaches its midpoint. A high value points to lower potency. As to `COc1ccc2cc([C@H](C)C(=O)O)ccc2c1`, the results for the IC50 in experiment [1], in [2] and in experiment [3] were > 100000 nM, 100 nM and > 100000 nM, respectively.
In the case of `Cc1cnc2c(c1)CCCC2Sc1ccccc1` (stereo not drawn), the Change with Rattus norvegicus [4] is -27%; in the experiment on Rattus norvegicus [5], -21%; in experiment [6], -39%; in experiment [7], -50%.
As for `Cc1ccc([C@H](O)[C@@H]2CCCCc3cccnc32)cc1`, the Change is -32% with Rattus norvegicus [4], -26% in the experiment on Rattus norvegicus [5], -37% in [6] and -31% in experiment [8].
Turning to `COc1cc(/C=C2\CCCc3c(C)ccnc32)ccc1OC(C)=O`, the Change in [9] is -100%; with Rattus norvegicus [4], 23%; with Rattus norvegicus [5] it was -45%.
With `C/C(=C1/CCCc2c(C)ccnc21)c1ccc(C)cc1`, the Change was 0% in the experiment with Rattus norvegicus [4], -15% in the experiment on Rattus norvegicus [5], -18% in experiment [6] and 1% in experiment [7].
Turning to `Cc1ccc(C(O)Cc2ccc3c(n2)CCCCC3)cc1` (stereo not drawn), the Change in the experiment with Rattus norvegicus [4] is 28%; in the experiment on Rattus norvegicus [5], -41%; in experiment [6], -29%; in [8], -14%.
On to `Cc1ccc([C@@H](O)[C@H]2c3ncc(C)cc3CCC2(C)C)cc1`, for which the Change with Rattus norvegicus [4] was -39%; in the experiment on Rattus norvegicus [5], -19%; in [6] it was 8%; in experiment [8], 27%.
`COc1cccc(C(O)c2nc3c(cc2C)CCCCC3)c1` (stereo not drawn): the Change was -14% with Rattus norvegicus [4], -28% with Rattus norvegicus [5], -50% in experiment [6] and -34% in experiment [8].
Consider `Cc1ccc([C@@H](O)[C@@H]2CCCCc3cccnc32)cc1`, for which the Change with Rattus norvegicus [4] was -42%; with Rattus norvegicus [5], -33%; in [6], -37%; in experiment [8], -37%.
Consider `CC(c1cc2ccccc2s1)N(O)C(N)=O` (stereo not drawn), for which the 50% inhibitory concentration (IC50) in [1] was found to be 300 nM; in experiment [2], 16000 nM; in experiment [3] it was 400 nM.
With `Cc1ccc([C@H](O)[C@@H]2CCCc3cc(C)cnc32)cc1`, the Change was 49% with Rattus norvegicus [4], -33% in the experiment with Rattus norvegicus [5], -48% in [6] and -49% in [8].
On to `Cc1cnc2c(c1)CCCC2[S+]([O-])c1ccccc1` (stereo not drawn), for which the Change with Rattus norvegicus [4] was 13%; in the experiment with Rattus norvegicus [5] it was -25%; in [6], 13%; in [8], 50%.
On to `Cc1ccc(S(=O)(=O)NC2CCCc3cc(C)cnc32)cc1` (stereo not drawn), for which the Change is 77% with Rattus norvegicus [4], -33% in the experiment with Rattus norvegicus [5], 2% in experiment [6] and -16% in [7].
Consider `Cc1ccnc2c1CCC/C2=C/c1ccnc2ccccc12`, for which the Change in the experiment on Rattus norvegicus [4] is -38%; with Rattus norvegicus [5] it was -36%; in experiment [6] it was -23%; in experiment [7], -5%.
Turning to `Cc1ccc(C(O)c2nc3c(cc2C)CCC3)cc1` (stereo not drawn), the Change is -2% in the experiment on Rattus norvegicus [4], -3.5% in the experiment with Rattus norvegicus [5], -43% in experiment [6] and -45% in [8].
Consider `Cc1cc2c(nc1C(O)c1ccc(C(F)(F)F)cc1)CCCCC2` (stereo not drawn), for which the Change in the experiment with Rattus norvegicus [4] is -18%; with Rattus norvegicus [5] it was -24%; in experiment [6], 40%; in experiment [8], 5%.
Regarding `Cc1ccc(C(C)(O)c2nc3c(cc2C)CCCCC3)cc1` (stereo not drawn), the Change in the experiment on Rattus norvegicus [4] is -4%; in the experiment with Rattus norvegicus [5], 2.5%; in experiment [6], -13%; in experiment [8], -14%.
As to `Cc1ccc(/C=C2\c3ncc(C)cc3CCC2(C)C)cc1`, the Change with Rattus norvegicus [4] is 8%; in the experiment on Rattus norvegicus [5], -48%; in experiment [6], 86%; in [7], 97%.
As to `Cc1ccnc2c1CCC/C2=C\c1ccncc1`, the Change with Rattus norvegicus [4] was 3%; with Rattus norvegicus [5], -15%; in [6] it was -4%; in experiment [7], 9%.
For the molecule `Cc1ccc(C(N)c2nc3c(cc2C)CCCCC3)cc1` (stereo not drawn), the Change in the experiment on Rattus norvegicus [4] is -3%; in the experiment with Rattus norvegicus [5] it was -10%; in experiment [6], -29%; in [8], -23%.
For the molecule `Cc1ccc(/C=C2\CCCc3cc(C)cnc32)cc1`, the Change in [9] was -28%; in the experiment with Rattus norvegicus [4] it was 17%; in the experiment on Rattus norvegicus [5], -47%.
Regarding `COc1cc(/C=C2\CCCc3cc4ccccc4nc32)ccc1OC(C)=O`, the Change is -100% in [9], 14% with Rattus norvegicus [4] and -39% in the experiment with Rattus norvegicus [5].
On to `Cc1ccc(C(=O)C2CCCc3c(C)ccnc32)cc1C` (stereo not drawn), for which the Change with Rattus norvegicus [4] is -28%; with Rattus norvegicus [5], -25%; in experiment [6], -53%; in experiment [7], -50%.
As for `Cc1ccc([C@@H](O)[C@@H]2CCCc3cc(C)cnc32)cc1`, the Change in the experiment with Rattus norvegicus [4] was -3%; in the experiment with Rattus norvegicus [5] it was -15%; in experiment [6] it was -11%; in experiment [8], -27%.
Consider `Cc1ccnc2c1CCC/C2=C/c1ccncc1`, for which the Change in the experiment on Rattus norvegicus [4] is -49%; with Rattus norvegicus [5], -17%; in [6], -25%; in experiment [7], -17%.
Turning to `Cc1ccc(C(O)c2nc3c(cc2C)CCCC3)cc1` (stereo not drawn), the Change in the experiment with Rattus norvegicus [4] is -34%; in the experiment with Rattus norvegicus [5], -12.5%; in experiment [6], -23%; in experiment [8], -44%.
`Cc1cc2c(nc1C(O)c1cccs1)CCCCC2` (stereo not drawn): the Change with Rattus norvegicus [4] is -6%; in the experiment with Rattus norvegicus [5], -9.5%; in experiment [6], 34%; in experiment [8], 37%.
For `COC(c1ccc(C)cc1)c1nc2c(cc1C)CCCCC2` (stereo not drawn), the Change with Rattus norvegicus [4] was -26%; in the experiment on Rattus norvegicus [5], -9.5%; in experiment [6] it was -12%; in [8], -10%.
For the molecule `Cc1ccc(C(O)c2ccc3c(n2)CCCCC3)cc1` (stereo not drawn), the Change in the experiment with Rattus norvegicus [4] is -33%; in the experiment on Rattus norvegicus [5], -26%; in experiment [6], -25%; in experiment [8], -28%.
Consider `Cc1ccc(C(=O)C2CCCc3c(C)ccnc32)cc1` (stereo not drawn), for which the Change was 19% with Rattus norvegicus [4], -12% with Rattus norvegicus [5], -34% in experiment [6] and -41% in experiment [7].
On to `Cc1ccc(Cc2nc3c(cc2C)CCCCC3)cc1`, for which the results for the Change (in the experiment with Rattus norvegicus [5]; in [6]; in experiment [8]) were -26%, -57% and -37%, respectively.
For the molecule `Cc1cc2c(nc1C(O)c1cccnc1)CCCCC2` (stereo not drawn), the Change in the experiment on Rattus norvegicus [4] was 18%; in the experiment on Rattus norvegicus [5], -14%; in experiment [6] it was 9%; in experiment [8], -5%.
On to `Cc1cc2c(nc1C(O)c1cccc(Cl)c1)CCCCC2` (stereo not drawn), for which the Change with Rattus norvegicus [4] was 30%; in the experiment on Rattus norvegicus [5], -28%; in [6], -51%; in experiment [8], -42%.
For the molecule `C/C(=C1\CCCc2c(C)ccnc21)c1ccc(C)cc1`, the Change is -14% in the experiment with Rattus norvegicus [4], -15% in the experiment on Rattus norvegicus [5], -22% in experiment [6] and 7% in [7].
Consider `Cc1cc2c(nc1C(O)c1ccccc1)CCCCC2` (stereo not drawn), for which the Change is -45% with Rattus norvegicus [4], -45% in the experiment with Rattus norvegicus [5], -4% in experiment [6] and -29% in experiment [8].
On to `Cc1ccc(C(=O)c2nc3c(cc2C)CCCCC3)cc1`, for which the Change in the experiment on Rattus norvegicus [4] was -26%; with Rattus norvegicus [5], -59%; in experiment [6], -52%; in experiment [8], -49%.
In the case of `Cc1cnc2c(c1)CCCC2S(=O)(=O)c1ccccc1` (stereo not drawn), the Change in the experiment on Rattus norvegicus [4] was -2%; in the experiment with Rattus norvegicus [5] it was -22%; in experiment [6], 6%; in [8], 0%.
With `COc1cc(/C=C2\CCCc3cc(C)cnc32)ccc1O`, the Change is reported as -1% in the experiment with Rattus norvegicus [4] and -36% in the experiment with Rattus norvegicus [5].
In the case of `Cc1cccc(C(=O)C2CCCc3cccnc32)c1` (stereo not drawn), the Change was -16% in the experiment with Rattus norvegicus [4], -6% with Rattus norvegicus [5], -11% in [6] and 23% in experiment [7].
